In ChEMBL document CHEMBL4477201, “Imidazopyridine and Pyrazolopiperidine Derivatives as Novel Inhibitors of Serine Palmitoyl Transferase” (J Med Chem, 2016):
One block for each compound: values may come before it. Calls of active or inactive are those of the source. The rule behind the calls is not given here.

Columns and labels:
[1] = target: T1, Serine palmitoyltransferase 1 (Homo sapiens, UniProt O15269); assay: (§1) Inhibition of SPT1 in human MCF7 cells assessed as suppression of 14C-serine incorporation into ceramide incubated for 2 hrs in presence of 4-HPR; type: cell-based
T1 sequence (O15269 whole entry): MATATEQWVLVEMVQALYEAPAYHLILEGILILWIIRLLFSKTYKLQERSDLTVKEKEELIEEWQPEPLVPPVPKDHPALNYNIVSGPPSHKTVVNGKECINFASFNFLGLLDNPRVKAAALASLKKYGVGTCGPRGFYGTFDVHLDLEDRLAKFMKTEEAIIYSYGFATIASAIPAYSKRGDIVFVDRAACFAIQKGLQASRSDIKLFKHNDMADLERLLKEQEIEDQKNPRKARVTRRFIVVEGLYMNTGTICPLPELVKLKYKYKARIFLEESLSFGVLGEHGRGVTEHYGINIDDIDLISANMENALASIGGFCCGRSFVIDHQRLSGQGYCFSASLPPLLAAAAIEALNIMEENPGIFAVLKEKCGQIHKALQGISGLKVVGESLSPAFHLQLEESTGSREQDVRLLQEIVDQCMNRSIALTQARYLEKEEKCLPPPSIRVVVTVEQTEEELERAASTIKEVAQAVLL
Procedure, shortened: (§2)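 Human MCF-7 cells incubated 2 h with a range of compound concentrations or DMSO control media. Medium contained 14C-serine plus 25 uM 4-HPR to activate SPT. 14C-serine-labeled ceramide products quantified to give EC50.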

Mus musculus [2] = assay: Reduction in plasma C18:0 ceramide level in diet-induced obese C57BL6 mouse at 0.5 mg/kg administered daily through oral gavage for 28 days measured 2 hrs post last dose relative to lean control; type: functional, organism-based
Procedure, shortened: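 DIO mice received daily oral doses for 4 weeks as part of a dose-response study. Plasma was sampled 2 h after the final dose. Total and C18:0 plasma ceramides were measured and compared with those of lean control mice. At the end of dosing, the same cohort underwent an oral glucose tolerance test.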

[3] = Drug uptake in diet-induced obese C57Bl/6 mouse liver at 30 mg/kg, po qd for 4 weeks measured 6 hrs post last dose; type: ADME, organism-based; details: read-out: Drug uptake
Procedure, shortened: (§3)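 Male DIO mice dosed orally for 4 weeks. Sacrificed 6 h after the last dose. Compound measured in serum (ng/mL) and liver (ng/g), and the liver:serum ratio calculated.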

Mus musculus [4] = assay: Reduction in total liver ceramide level in diet-induced obese C57BL6 mouse at 1 to 60 mg/kg administered daily through oral gavage for 28 days measured 6 hrs post last dose relative to lean control; type: functional, organism-based
Procedure, shortened: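 Liver total ceramide levels measured in DIO mice after 4 weeks of oral dosing.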

[5] = Cmax in Sprague-Dawley rat at 1 mg/kg, iv; type: ADME, organism-based; design: dose 1 mg/kg, route intravenous; details: in vivo
Procedure, shortened: (§4)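 Single dose to fasted male Sprague Dawley rats, IV at 1 mg/kg or oral at 3 mg/kg. Plasma levels followed to derive AUC0-24hr, Cmax, half-life, Vdss and oral bioavailability.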

[6] = Toxicity in diet-induced obese C57Bl/6 mouse assessed as change in food intake at 1 to 60 mg/kg, po qd for 4 weeks; type: organism-based; details: in vivo, 672 h
Procedure, shortened: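 Food intake monitored in DIO mice during 4 weeks of daily oral dosing.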

[7] = target: T1, Serine palmitoyltransferase 1; assay: Inhibition of human SPT1 expressed in microsomes of HEK293 cells incubated for 1hr by LC/MS analysis
Procedure, shortened: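 SPT source was a microsomal fraction from HEK293 cells, with serine and palmitoyl coenzyme A as substrates. Formation of 3-ketodeoxysphinganine quantified by LC/MS. Inhibition determined at 10 concentrations per compound to give IC50.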

Rattus norvegicus [8] = assay: Reduction in total plasma ceramide level in cholic acid/cholesterol-fed Sprague-Dawley rat model of dyslipidemia at 30 to 60 mg/kg administered bid through oral gavage measured after 1 week by FPLC analysis relative to vehicle-treated control; type: functional, organism-based
Procedure, shortened: (§5)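 Sprague Dawley rats fed a cholic acid/cholesterol diet for 14 days, then dosed orally BID for 7 days at five dose levels, n=6. Serum ceramides and VLDL and HDL cholesterol compared with vehicle (dose 0). Mean ± SEM; Dunnett's test, p<0.05.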

[9] = Ratio of drug uptake in diet-induced obese C57Bl/6 mouse liver to serum at 30 mg/kg, po qd for 4 weeks measured 6 hrs post last dose; type: ADME, organism-based; procedure, shortened: as §3
[10] = target: T2, Serine palmitoyltransferase 1 (Homo sapiens) (UniProt O15269); assay: as §1; type: cell-based; procedure, shortened: as §2
T2 sequence (whole entry): T1 sequence (O15269 whole entry)

[11] = Drug uptake in diet-induced obese C57Bl/6 mouse serum at 1 mg/kg, po qd for 4 weeks measured 6 hrs post last dose; type: ADME, organism-based; details: read-out: Drug uptake; procedure, shortened: as §3
[12] = Ratio of drug uptake in diet-induced obese C57Bl/6 mouse liver to serum at 3 mg/kg, po qd for 4 weeks measured 6 hrs post last dose; type: ADME, organism-based; procedure, shortened: as §3
[13] = Dissociation constant, pKa of the compound; type: physicochemical
[14] = Drug uptake in diet-induced obese C57Bl/6 mouse liver at 60 mg/kg, po qd for 4 weeks measured 6 hrs post last dose; type: ADME, organism-based; details: read-out: Drug uptake; procedure, shortened: as §3
[15] = Drug uptake in diet-induced obese C57Bl/6 mouse serum at 30 mg/kg, po qd for 4 weeks measured 6 hrs post last dose; type: ADME, organism-based; details: read-out: Drug uptake; procedure, shortened: as §3
[16] = Ratio of drug uptake in diet-induced obese C57Bl/6 mouse liver to serum at 60 mg/kg, po qd for 4 weeks measured 6 hrs post last dose; type: ADME, organism-based; procedure, shortened: as §3
[17] = Volume of distribution at steady state in Sprague-Dawley rat at 1 mg/kg, iv; type: ADME, organism-based; details: in vivo, read-out: Vdss; procedure, shortened: as §4
[18] = Fraction unbound in rat; type: ADME
[19] = Drug uptake in diet-induced obese C57Bl/6 mouse serum at 3 mg/kg, po qd for 4 weeks measured 6 hrs post last dose; type: ADME, organism-based; details: read-out: Drug uptake; procedure, shortened: as §3
[20] = Drug uptake in diet-induced obese C57Bl/6 mouse liver at 3 mg/kg, po qd for 4 weeks measured 6 hrs post last dose; type: ADME, organism-based; details: read-out: Drug uptake; procedure, shortened: as §3
[21] = Ratio of drug uptake in diet-induced obese C57Bl/6 mouse liver to serum at 10 mg/kg, po qd for 4 weeks measured 6 hrs post last dose; type: ADME, organism-based; procedure, shortened: as §3
[22] = Oral bioavailability in Sprague-Dawley rat at 3 mg/kg; type: ADME, organism-based; details: in vivo; procedure, shortened: as §4
[23] = Drug uptake in diet-induced obese C57Bl/6 mouse serum at 60 mg/kg, po qd for 4 weeks measured 6 hrs post last dose; type: ADME, organism-based; details: read-out: Drug uptake; procedure, shortened: as §3
[24] = Drug uptake in diet-induced obese C57Bl/6 mouse serum at 10 mg/kg, po qd for 4 weeks measured 6 hrs post last dose; type: ADME, organism-based; details: read-out: Drug uptake; procedure, shortened: as §3
Rattus norvegicus [25] = assay: Increase in HDL level in cholic acid/cholesterol-fed Sprague-Dawley rat model of dyslipidemia administered bid through oral gavage measured after 1 week by FPLC analysis relative to vehicle-treated control; type: functional, organism-based; procedure, shortened: as §5
Mus musculus [26] = assay: Reduction in total plasma ceramide level in diet-induced obese C57BL6 mouse administered daily through oral gavage for 28 days measured 2 hrs post last dose relative to lean control; type: functional, organism-based
Procedure, shortened: (§6)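 DIO mice dosed orally for 28 days, with myriocin as positive control and lean mice as reference. Total and C18:0 plasma ceramides measured 2 h after the final dose.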

Mus musculus [27] = assay: Reduction in serum insulin AUC in diet-induced obese C57BL6 mouse at 1 to 60 mg/kg, po qd for 4 weeks by oral glucose tolerance test relative to lean control; type: functional, organism-based
Procedure, shortened: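 After 4 weeks of oral dosing, DIO mice underwent an oral glucose tolerance test. Insulin and glucose AUC compared with lean mice; trend assessed by ANOVA trend analysis.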

Mus musculus [28] = assay: Reduction in plasma C18:0 ceramide level in diet-induced obese C57BL6 mouse at 1 to 60 mg/kg administered daily through oral gavage for 28 days measured 2 hrs post last dose relative to lean control; type: functional, organism-based; procedure, shortened: as §6
[29] = AUC (0 to 24 hrs) in Sprague-Dawley rat at 3 mg/kg,po; type: ADME, organism-based; design: time < 24 hr, dose 3 mg/kg, route oral; details: in vivo; procedure, shortened: as §4
[30] = Half life in Sprague-Dawley rat at 1 mg/kg, iv; type: ADME, organism-based; details: in vivo; procedure, shortened: as §4
[31] = Drug uptake in diet-induced obese C57Bl/6 mouse liver at 1 mg/kg, po qd for 4 weeks measured 6 hrs post last dose; type: ADME, organism-based; details: read-out: Drug uptake; procedure, shortened: as §3
[32] = Volume of distribution at steady state in Sprague-Dawley rat at 3 mg/kg,po; type: ADME, organism-based; details: in vivo
Procedure, shortened: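 Male Sprague Dawley rats, fasted, single oral dose of 3 mg/kg. A parallel arm received 1 mg/kg IV. Plasma was sampled for pharmacokinetics over 0-24 hr. Steady-state volume of distribution is reported […], in mL/kg.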

Rattus norvegicus [33] = assay: Reduction in vLDL level in cholic acid/cholesterol-fed Sprague-Dawley rat model of dyslipidemia at 60 mg/kg administered bid through oral gavage measured after 1 week by FPLC analysis relative to vehicle-treated control; type: functional, organism-based; procedure, shortened: as §5
[34] = Lipophilicity, log P of compound; type: physicochemical; details: octanol/water
[35] = AUC (0 to 24 hrs) in Sprague-Dawley rat at 1 mg/kg, iv; type: ADME, organism-based; design: time < 24 hr, dose 1 mg/kg, route intravenous; details: in vivo; procedure, shortened: as §4
[36] = Drug uptake in diet-induced obese C57Bl/6 mouse liver at 10 mg/kg, po qd for 4 weeks measured 6 hrs post last dose; type: ADME, organism-based; details: read-out: Drug uptake; procedure, shortened: as §3
[37] = Half life in Sprague-Dawley rat at 3 mg/kg,po; type: ADME, organism-based; details: in vivo; procedure, shortened: as §4
[38] = Ratio of drug uptake in diet-induced obese C57Bl/6 mouse liver to serum at 1 mg/kg, po qd for 4 weeks measured 6 hrs post last dose; type: ADME, organism-based; procedure, shortened: as §3
[39] = Cmax in Sprague-Dawley rat at 3 mg/kg,po; type: ADME, organism-based; design: dose 3 mg/kg, route oral; details: in vivo; procedure, shortened: as §4
Mus musculus [40] = assay: Reduction in total plasma ceramide level in C57BL6 mouse administered through gavage after 6 hrs by mass spectrometry relative to vehicle-treated control; type: functional
Procedure, shortened: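 Normal C57bl6 mice given a single oral dose at six dose levels, n=3 per group. Plasma collected 6 h post dose. C16:0, C20:0, C22:0, C24:0 and C24:1 ceramides measured by mass spectrometry and summed; total reduction calculated versus vehicle. ED50 derived from the dose-response; mean ± SEM.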

[41] = Toxicity in rat assessed as induction of gastric enteropathy during 14 days toxicology study; details: in vivo, 336 h

SMILES: CCCCCCC(=O)CCCCCC/C=C/C[C@@H](O)[C@H](O)[C@@](N)(CO)C(=O)O [MYRIOCIN]
EC50 [1]: 49.5 nM | Activity (Mus musculus [2]): Active

concentration at 6 h [3]: 6580 ng/g | Cmax [5]: 2540 ng/mL | IC50 [7]: 5.19 nM | Kp at 6 h [9]: 10 | inhibition [10]: Dose-dependent effect | EC50 [1]: 977 nM | concentration at 6 h [11]: 88 ng/mL | Kp at 6 h [12]: 3 | pKa [13]: 4.73 | concentration at 6 h [14]: 181000 ng/g | concentration at 6 h [15]: 677 ng/mL | Kp at 6 h [16]: 54 | Vd [17]: 0.574 L/kg | fraction unbound [18]: < 0.02 | concentration at 6 h [19]: 264 ng/mL | concentration at 6 h [20]: 789 ng/g | Kp at 6 h [21]: 8 | bioavailability [22]: 75% | concentration at 6 h [23]: 3350 ng/mL | concentration at 6 h [24]: 341 ng/mL | AUC(0-t) at 24 h [29]: 2920 ng·h/mL | half-life [30]: 2.13 h | concentration at 6 h [31]: 463 ng/g | Vdss [32]: 1.84 L/kg | logP [34]: 3.97 | AUC(0-t) at 24 h [35]: 1270 ng·h/mL | concentration at 6 h [36]: 2850 ng/g | half-life [37]: 1.48 h | Kp at 6 h [38]: 5 | Cmax [39]: 1500 ng/mL
SMILES: CCCCCCC(=O)c1cc(-c2ccc(CC(=O)O)cc2)c2nccn2c1
Activity (Mus musculus [4]): Active | Activity [6]: Non-Toxic | Activity (Rattus norvegicus [8]): Active | Activity (Rattus norvegicus [25]): Dose-dependent effect | Activity (Mus musculus [26]): Dose-dependent effect | Activity (Mus musculus [27]): Active | Activity (Mus musculus [28]): Active | Activity (Rattus norvegicus [33]): Active | Activity (Mus musculus [40]): Dose-dependent effect | ED50 (Mus musculus [40]; C57BL6, po): 1.04 mg/kg | Activity [41]: Toxic
